# Assay results reported in ChEMBL document CHEMBL4689842, “EUbOPEN Chemogenomics Library wave 1” (2021).
# Several values for one entry are separate records, joined by “and”; a condition that tells them apart may be missing. Equal entries are not always repeated.
# System: Fibroblast
# Assay: Multiplex assay against human fibroblast
# Type: toxicity, cell-based
# Method in brief: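 Imaging took place on a CQ1 microscope at 37°C and 5% CO2 once compound had been added to live cells stained at seeding with Hoechst33342, BioTracker Green Microtubule Cytoskeleton Dye, MitoTracker Red and Annexin V Alexa Fluor 680. CellPathfinder machine-learning gating classed cells as Hoechst high-intensity objects or normal cells, classed normal cells as having healthy, pyknosed or fragmented nuclei, and classed pyknosed cells as mitotic or apoptotic. Tubulin, mitochondrial-mass and membrane-permeability phenotypes are per cents of the healthy-nucleus cells.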
# [1] = 12 h, 1 µM, compound concentration 1 uM, replicate 1
# [2] = 12 h, 1 µM, compound concentration 1 uM, replicate 2
# [3] = 12 h, 10 µM, compound concentration 10 uM, replicate 1
# [4] = 12 h, 10 µM, compound concentration 10 uM, replicate 2
# [5] = 24 h, 1 µM, compound concentration 1 uM, replicate 1
# [6] = 24 h, 1 µM, compound concentration 1 uM, replicate 2
# [7] = 24 h, 10 µM, compound concentration 10 uM, replicate 1
# [8] = 24 h, 10 µM, compound concentration 10 uM, replicate 2
# [9] = 48 h, 1 µM, compound concentration 1 uM, replicate 1
# [10] = 48 h, 1 µM, compound concentration 1 uM, replicate 2
# [11] = 48 h, 10 µM, compound concentration 10 uM, replicate 1
# [12] = 48 h, 10 µM, compound concentration 10 uM, replicate 2
smiles,measurement,setting,value
CN1CCN(Cc2ccc(Nc3ncc(Cl)c(Nc4ccccc4S(=O)(=O)N(C)C)n3)cc2)CC1 [DUBERMATINIB],Population Apoptotic (%),[1],54%
same,Population Fragmented Nuclei (%),[1],27%
same,Population Healthy Nuclei (%),[1],50%
same,Population Hoechst High Intensity Objects (%),[1],12%
same,Population Membrane Permeable-Phenotype (%),[1],41%
same,Population Mitochondria Different-Phenotype (%),[1],3%
same,Population Mitotic Cells (%),[1],45%
same,Population Normal (%),[1],87%
same,Population Pyknosed Nuclei (%),[1],21%
same,Population Tubulin-Different-Phenotype (%),[1],41%
same,Total Cell Count,[1],126
same,Population Apoptotic (%),[2],100%
same,Population Fragmented Nuclei (%),[2],13%
same,Population Healthy Nuclei (%),[2],83%
same,Population Hoechst High Intensity Objects (%),[2],10%
same,Population Membrane Permeable-Phenotype (%),[2],4%
same,Population Mitochondria Different-Phenotype (%),[2],16%
same,Population Mitotic Cells (%),[2],0%
same,Population Normal (%),[2],89%
same,Population Pyknosed Nuclei (%),[2],2%
same,Population Tubulin-Different-Phenotype (%),[2],11%
same,Total Cell Count,[2],65
same,Population Apoptotic (%),[3],72%
same,Population Fragmented Nuclei (%),[3],18%
same,Population Healthy Nuclei (%),[3],57%
same,Population Hoechst High Intensity Objects (%),[3],14%
same,Population Membrane Permeable-Phenotype (%),[3],22%
same,Population Mitochondria Different-Phenotype (%),[3],11%
same,Population Mitotic Cells (%),[3],28%
same,Population Normal (%),[3],85%
same,Population Pyknosed Nuclei (%),[3],23%
same,Population Tubulin-Different-Phenotype (%),[3],56%
same,Total Cell Count,[3],125
same,Population Apoptotic (%),[4],73%
same,Population Fragmented Nuclei (%),[4],45%
same,Population Healthy Nuclei (%),[4],31%
same,Population Hoechst High Intensity Objects (%),[4],9%
same,Population Membrane Permeable-Phenotype (%),[4],28%
same,Population Mitochondria Different-Phenotype (%),[4],38%
same,Population Mitotic Cells (%),[4],26%
same,Population Normal (%),[4],90%
same,Population Pyknosed Nuclei (%),[4],22%
same,Population Tubulin-Different-Phenotype (%),[4],42%
same,Total Cell Count,[4],91
same,Population Apoptotic (%),[5],70%
same,Population Fragmented Nuclei (%),[5],28%
same,Population Healthy Nuclei (%),[5],57%
same,Population Hoechst High Intensity Objects (%),[5],11%
same,Population Membrane Permeable-Phenotype (%),[5],31%
same,Population Mitochondria Different-Phenotype (%),[5],5%
same,Population Mitotic Cells (%),[5],29%
same,Population Normal (%),[5],88%
same,Population Pyknosed Nuclei (%),[5],14%
same,Population Tubulin-Different-Phenotype (%),[5],37%
same,Total Cell Count,[5],137
same,Population Apoptotic (%),[6],0%
same,Population Fragmented Nuclei (%),[6],11%
same,Population Healthy Nuclei (%),[6],83%
same,Population Hoechst High Intensity Objects (%),[6],6%
same,Population Membrane Permeable-Phenotype (%),[6],4%
same,Population Mitochondria Different-Phenotype (%),[6],36%
same,Population Mitotic Cells (%),[6],100%
same,Population Normal (%),[6],93%
same,Population Pyknosed Nuclei (%),[6],4%
same,Population Tubulin-Different-Phenotype (%),[6],14%
same,Total Cell Count,[6],70
same,Population Apoptotic (%),[7],42%
same,Population Fragmented Nuclei (%),[7],23%
same,Population Healthy Nuclei (%),[7],55%
same,Population Hoechst High Intensity Objects (%),[7],15%
same,Population Membrane Permeable-Phenotype (%),[7],12%
same,Population Mitochondria Different-Phenotype (%),[7],16%
same,Population Mitotic Cells (%),[7],57%
same,Population Normal (%),[7],84%
same,Population Pyknosed Nuclei (%),[7],21%
same,Population Tubulin-Different-Phenotype (%),[7],61%
same,Total Cell Count,[7],116
same,Population Apoptotic (%),[8],95%
same,Population Fragmented Nuclei (%),[8],30%
same,Population Healthy Nuclei (%),[8],33%
same,Population Hoechst High Intensity Objects (%),[8],14%
same,Population Membrane Permeable-Phenotype (%),[8],55%
same,Population Mitochondria Different-Phenotype (%),[8],55%
same,Population Mitotic Cells (%),[8],4%
same,Population Normal (%),[8],85%
same,Population Pyknosed Nuclei (%),[8],36%
same,Population Tubulin-Different-Phenotype (%),[8],65%
same,Total Cell Count,[8],87
same,Population Apoptotic (%),[9],62%
same,Population Fragmented Nuclei (%),[9],39%
same,Population Healthy Nuclei (%),[9],46%
same,Population Hoechst High Intensity Objects (%),[9],10%
same,Population Membrane Permeable-Phenotype (%),[9],22%
same,Population Mitochondria Different-Phenotype (%),[9],7%
same,Population Mitotic Cells (%),[9],37%
same,Population Normal (%),[9],89%
same,Population Pyknosed Nuclei (%),[9],13%
same,Population Tubulin-Different-Phenotype (%),[9],40%
same,Total Cell Count,[9],129
same,Population Apoptotic (%),[10],66%
same,Population Fragmented Nuclei (%),[10],30%
same,Population Healthy Nuclei (%),[10],67%
same,Population Hoechst High Intensity Objects (%),[10],4%
same,Population Membrane Permeable-Phenotype (%),[10],24%
same,Population Mitochondria Different-Phenotype (%),[10],5%
same,Population Mitotic Cells (%),[10],33%
same,Population Normal (%),[10],95%
same,Population Pyknosed Nuclei (%),[10],2%
same,Population Tubulin-Different-Phenotype (%),[10],41%
same,Total Cell Count,[10],115
same,Population Apoptotic (%),[11],53%
same,Population Fragmented Nuclei (%),[11],39%
same,Population Healthy Nuclei (%),[11],36%
same,Population Hoechst High Intensity Objects (%),[11],13%
same,Population Membrane Permeable-Phenotype (%),[11],31%
same,Population Mitochondria Different-Phenotype (%),[11],21%
same,Population Mitotic Cells (%),[11],46%
same,Population Normal (%),[11],86%
same,Population Pyknosed Nuclei (%),[11],24%
same,Population Tubulin-Different-Phenotype (%),[11],73%
same,Total Cell Count,[11],122
same,Population Apoptotic (%),[12],50%
same,Population Fragmented Nuclei (%),[12],43%
same,Population Healthy Nuclei (%),[12],44%
same,Population Hoechst High Intensity Objects (%),[12],16%
same,Population Membrane Permeable-Phenotype (%),[12],32%
same,Population Mitochondria Different-Phenotype (%),[12],19%
same,Population Mitotic Cells (%),[12],50%
same,Population Normal (%),[12],83%
same,Population Pyknosed Nuclei (%),[12],11%
same,Population Tubulin-Different-Phenotype (%),[12],48%
same,Total Cell Count,[12],83
C#Cc1cccc(Nc2ncnc3cc(OCCOC)c(OCCOC)cc23)c1 [ERLOTINIB],Population Apoptotic (%),[3],59% and 66%
same,Population Fragmented Nuclei (%),[3],22% and 24% and 20%
same,Population Healthy Nuclei (%),[3],35% and 58% and 62%
same,Population Hoechst High Intensity Objects (%),[3],10% and 11% and 15%
same,Population Mitotic Cells (%),[3],40% and 33% and 29%
same,Population Normal (%),[3],89% and 88% and 84%
same,Population Pyknosed Nuclei (%),[3],41% and 16%
same,Total Cell Count,[3],125 and 263 and 267
same,Population Membrane Permeable-Phenotype (%),[4],10% and 9% and 13%
same,Population Normal (%),[4],57% and 66% and 91%
same,Population Apoptotic (%),[7],60% and 66%
same,Population Fragmented Nuclei (%),[7],23% and 27% and 21%
same,Population Healthy Nuclei (%),[7],46% and 52% and 60%
same,Population Hoechst High Intensity Objects (%),[7],22% and 12% and 19%
same,Population Mitotic Cells (%),[7],40% and 39% and 33%
same,Population Normal (%),[7],77% and 87% and 80%
same,Population Pyknosed Nuclei (%),[7],30% and 19% and 18%
same,Total Cell Count,[7],127 and 268 and 287
same,Population Apoptotic (%),[8],100% and 57% and 75%
same,Population Hoechst High Intensity Objects (%),[8],28% and 38%
same,Population Normal (%),[8],71% and 61%
same,Population Pyknosed Nuclei (%),[8],10% and 16%
same,Population Apoptotic (%),[11],87%
same,Population Fragmented Nuclei (%),[11],41%
same,Population Healthy Nuclei (%),[11],41%
same,Population Hoechst High Intensity Objects (%),[11],16%
same,Population Membrane Permeable-Phenotype (%),[11],23%
same,Population Mitochondria Different-Phenotype (%),[11],33%
same,Population Mitotic Cells (%),[11],12%
same,Population Normal (%),[11],83%
same,Population Pyknosed Nuclei (%),[11],17%
same,Population Tubulin-Different-Phenotype (%),[11],89%
same,Total Cell Count,[11],113
same,Population Apoptotic (%),[12],50%
same,Population Fragmented Nuclei (%),[12],28%
same,Population Healthy Nuclei (%),[12],62%
same,Population Hoechst High Intensity Objects (%),[12],23%
same,Population Membrane Permeable-Phenotype (%),[12],19%
same,Population Mitochondria Different-Phenotype (%),[12],19%
same,Population Mitotic Cells (%),[12],50%
same,Population Normal (%),[12],76%
same,Population Pyknosed Nuclei (%),[12],9%
same,Population Tubulin-Different-Phenotype (%),[12],95%
same,Total Cell Count,[12],86
